# Laboratory results published in article PMC7511286 (European Journal of Drug Metabolism and Pharmacokinetics, 2020).
# Marks after values point to notes of the source that are not given here.
# Columns and labels:
# [1] = SAD study: safety and tolerability; type: in vivo, human
# In short: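 Healthy males aged 18–55 took oral tablets. Treatment-emergent AEs were recorded by clinical evaluation. Vital signs (blood pressure, pulse), 12-lead and Holter ECG, physical examination, and urine and plasma laboratory tests were also assessed. AEs of special interest were hematuria and retroperitoneal colicky pain with suspected or confirmed nephrolithiasis. Subjects were hospitalized around dosing.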
# [2] = MAD study: multiple ascending oral dose pharmacokinetics; type: in vivo, human
# In short: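 Healthy males took oral tablets once daily for 14 days after an overnight fast of at least 8 h, continued 1 h on profile days. Plasma was sampled 0.5–24 h after the day 0 dose, as troughs, and 0.5–72 h after the day 13 dose. LC-MS/MS used ESI−, LLOQ 0.1 μg/ml. AUC was by linear-log trapezoid. CL/F = dose/AUC0–24; RAAUC = AUC0–24 (day 13–14)/AUC0–24 (day 0–1).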
# [3] = Day 13, 30 mg once daily, n = 12, geometric mean (geometric %CV)
# [4] = Day 13, 40 mg once daily, n = 12, geometric mean (geometric %CV)
# [5] = Day 13, 50 mg once daily not pre-dosed, n = 8, geometric mean (geometric %CV)
# [6] = Day 13, 50 mg once daily pre-dosed, n = 8, geometric mean (geometric %CV)
# [7] = Day 13–14 / Day 0–1, 30 mg once daily, n = 12, geometric mean (geometric %CV)
smiles,measurement,setting,value
"COc1cccc(-c2ccc(NC(=O)C3=C(C(=O)O)CCC3)c(F)c2)c1 [IMU-838, vidofludimus calcium]",TEAE Flatulence: subjects having the event,"[1]; 10 mg fasted, n = 6",1 (16.7) N (%)
same,TEAE Headache: subjects having the event,"[1]; 10 mg fasted, n = 6",1 (16.7) N (%)
same,TEAE Micturition urgency: number of events,"[1]; 10 mg fasted, n = 6",1
same,TEAE Micturition urgency: subjects having the event,"[1]; 10 mg fasted, n = 6",1 (16.7) N (%)
same,TEAE Viral upper respiratory tract infection: number of events,"[1]; 10 mg fasted, n = 6",2
same,TEAE Viral upper respiratory tract infection: subjects having the event,"[1]; 10 mg fasted, n = 6",2 (33.3) N (%)
same,TEAEs Total: number of events,"[1]; 10 mg fasted, n = 6",5
same,TEAEs Total: subjects having the event,"[1]; 10 mg fasted, n = 6",3 (50.0) N (%)
same,TEAE Epistaxis: subjects having the event,"[1]; 10 mg fed, n = 6",1 (16.7) N (%)
same,TEAEs Total: number of events,"[1]; 10 mg fed, n = 6",1
same,TEAEs Total: subjects having the event,"[1]; 10 mg fed, n = 6",1 (16.7) N (%)
same,TEAE Headache: subjects having the event,"[1]; 20 mg fasted, n = 6",1 (16.7) N (%)
same,TEAEs Total: number of events,"[1]; 20 mg fasted, n = 6",1
same,TEAEs Total: subjects having the event,"[1]; 20 mg fasted, n = 6",1 (16.7) N (%)
same,TEAE Opiates positive: number of events,"[1]; 30 mg fasted, n = 6",1
same,TEAE Opiates positive: subjects having the event,"[1]; 30 mg fasted, n = 6",1 (16.7) N (%)
same,TEAEs Total: number of events,"[1]; 30 mg fasted, n = 6",1
same,TEAEs Total: subjects having the event,"[1]; 30 mg fasted, n = 6",1 (16.7) N (%)
same,TEAE Rhinitis: subjects having the event,"[1]; 40 mg fasted, n = 5",1 (20.0) N (%)
same,TEAEs Total: number of events,"[1]; 40 mg fasted, n = 5",1
same,TEAEs Total: subjects having the event,"[1]; 40 mg fasted, n = 5",1 (20.0) N (%)
same,"AEs of special interest (hematuria, retroperitoneal colicky pain)",[1]; all single doses,no AEs of special interest were observed
same,total number of TEAEs,"[1]; all single doses, 12 subjects",nine
same,tolerability,[1]; single oral doses 10–40 mg,well tolerated
same,Cmax,"[2]; Day 0, 30 mg, n = 12, geometric mean (geometric %CV)",3.979 (39.5) μg/ml
same,Cmax,"[2]; Day 0, 40 mg, n = 12, geometric mean (geometric %CV)",5.805 (32.3) μg/ml
same,Cmax,"[2]; Day 0, 50 mg not pre-dosed, n = 8, geometric mean (geometric %CV)",5.016 (51.1) μg/ml
same,AUC0–t,[2]; [3],188.554 (30.3) μg·h/ml
same,CL/F,[2]; [3],4.985 (25.0) ml/min
same,Cmax,[2]; [3],6.543 (25.8) μg/ml
same,AUC0–t,[2]; [4],284.959 (25.3) μg·h/ml
same,CL/F,[2]; [4],4.201 (22.6) ml/min
same,Cmax,[2]; [4],10.911 (20.2) μg/ml
same,CL/F,"[2]; Day 13, 50 mg once daily all, n = 16, geometric mean (geometric %CV)",5.008 (20.9) ml/min
same,AUC0–t,[2]; [5],310.301 (32.7) μg·h/ml
same,CL/F,[2]; [5],4.982 (27.3) ml/min
same,Cmax,[2]; [5],10.841 (21.5) μg/ml
same,AUC0–t,[2]; [6],304.154 (16.1) μg·h/ml
same,CL/F,[2]; [6],5.034 (14.1) ml/min
same,Cmax,[2]; [6],10.725 (20.1) μg/ml
same,RAAUC (accumulation ratio for AUC0–24),[2]; [7],1.958 (24.4)
same,RACmax (accumulation ratio for Cmax),[2]; [7],1.644 (37.6)
same,RAAUC (accumulation ratio for AUC0–24),"[2]; Day 13–14 / Day 0–1, 40 mg once daily, n = 9, geometric mean, geometric %CV 23.1",2.077^e (23.1)
same,RACmax (accumulation ratio for Cmax),"[2]; Day 13–14 / Day 0–1, 40 mg once daily, n = 12, geometric mean (geometric %CV)",1.880 (30.1)
same,AUC(0-t),"[2]; male, human, plasma, oral, 30 mg, AUC0–24, Day 0, 30 mg, n = 12, geometric mean (geometric %CV)",51200 ng·h/mL
same,AUC(0-t),"[2]; male, human, plasma, oral, 30 mg, AUC0–t, geometric mean, Day 0, 30 mg",51100 ng·h/mL
same,Cmax,"[2]; male, human, plasma, oral, 30 mg, Cmax, Day 0, 30 mg, n = 12, geometric mean (geometric %CV)",3980 ng/mL
same,Tmax,"[2]; male, human, plasma, oral, 30 mg, tmax, Day 0, 30 mg, n = 12, median (minimum–maximum)",3 h
same,AUC(0-t),"[2]; male, human, plasma, oral, 40 mg, AUC0–t, geometric mean, Day 0, 40 mg",71700 ng·h/mL
same,Cmax,"[2]; male, human, plasma, oral, 40 mg, Cmax, Day 0, 40 mg, n = 12, geometric mean (geometric %CV)",5810 ng/mL
same,Tmax,"[2]; male, human, plasma, oral, 40 mg, tmax, Day 0, 40 mg, n = 12, median (minimum–maximum)",3 h
same,AUC(0-t),"[2]; male, human, plasma, oral, 50 mg, AUC0–24, Day 0, 50 mg not pre-dosed, n = 8, geometric mean (geometric %CV)",67100 ng·h/mL
same,AUC(0-t),"[2]; male, human, plasma, oral, 50 mg, AUC0–t, geometric mean, Day 0, 50 mg not pre-dosed",66700 ng·h/mL
same,Cmax,"[2]; male, human, plasma, oral, 50 mg, Cmax, Day 0, 50 mg all, n = 16, geometric mean (geometric %CV)",6040 ng/mL
same,Cmax,"[2]; male, human, plasma, oral, 50 mg, Cmax, Day 0, 50 mg not pre-dosed, n = 8, geometric mean (geometric %CV)",5020 ng/mL
same,Cmax,"[2]; male, human, plasma, oral, 50 mg, Cmax, Day 0, 50 mg pre-dosed, n = 8, geometric mean (geometric %CV)",7260 ng/mL
same,Tmax,"[2]; male, human, plasma, oral, 50 mg, tmax, Day 0, 50 mg all, n = 16, median (minimum–maximum)",2 h
same,Tmax,"[2]; male, human, plasma, oral, 50 mg, tmax, Day 0, 50 mg not pre-dosed, n = 8, median (minimum–maximum)",3 h
same,Tmax,"[2]; male, human, plasma, oral, 50 mg, tmax, Day 0, 50 mg pre-dosed, n = 8, median (minimum–maximum)",2 h
same,Tmax,"[2]; male, human, plasma, oral, median tmax, range over groups, Day 0",2 to 3 h
same,accumulation factor for multiple daily dosing,[2]; multiple once-daily dosing,approximately 2
same,dose dependence of plasma pharmacokinetics,"[2]; repeated oral 30 to 50 mg, fasted",dose-proportional
